What follows are compounds tested against T1, UDP-N-acetylmuramoylalanine-D-glutamyl-lysine-D-alanyl-D-alanine ligase (Streptococcus pneumoniae R6, UniProt Q8DNV6) (assay: Antibacterial activity against UDP-MurNAc-pentapeptide synthetase from Streptococcus pneumoniae.).
T1 sequence (Q8DNV6 whole entry): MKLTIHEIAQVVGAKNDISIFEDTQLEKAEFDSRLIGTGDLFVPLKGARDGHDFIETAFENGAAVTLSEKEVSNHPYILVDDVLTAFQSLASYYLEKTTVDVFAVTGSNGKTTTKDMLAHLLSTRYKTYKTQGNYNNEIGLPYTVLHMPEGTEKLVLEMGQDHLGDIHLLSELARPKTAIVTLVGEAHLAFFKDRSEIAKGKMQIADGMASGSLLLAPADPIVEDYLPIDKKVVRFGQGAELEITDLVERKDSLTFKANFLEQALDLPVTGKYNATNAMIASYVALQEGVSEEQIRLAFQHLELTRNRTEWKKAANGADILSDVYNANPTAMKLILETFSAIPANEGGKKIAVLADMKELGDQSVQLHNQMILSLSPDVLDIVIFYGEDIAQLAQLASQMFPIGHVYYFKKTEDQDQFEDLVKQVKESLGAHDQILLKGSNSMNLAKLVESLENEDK
Procedure, shortened: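 Activity was read as radiolabeled free phosphate released. IC50 was read graphically from four-point concentration plots spanning it. Each point is the mean of at least two determinations, and each IC50 the mean of at least two independent plots.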

Compared with `CNS(=O)(=O)c1ccc(Cl)c(C(=O)Nc2sc3c(c2C#N)CCC3)c1`, `CN(C)CCCNS(=O)(=O)c1ccc(Cl)c(C(=O)Nc2sc3c(c2C#N)CCC3)c1` is higher in IC50: 15 µM for the first, over 100 µM for the second.

`CN(C)CCCNc1cc(Cl)c(C(=O)Nc2sc3c(c2C#N)CCC3)cc1S(=O)(=O)N1CCOCC1` and `N#Cc1c(NC(=O)c2cc(S(=O)(=O)N3CCOCC3)c(NCCCO)cc2Cl)sc2c1CCC2` cannot be ordered by IC50: over 100 µM for the first, over 100 µM for the second.

Compared with `CCN(CC)S(=O)(=O)c1ccc(Cl)c(C(=O)Nc2sc3c(c2C(N)=O)CCC3)c1`, `CCOC(=O)c1c(NC(=O)c2cc(S(=O)(=O)N(CC)CC)ccc2Cl)sc2c1CCC2` is higher in IC50: 66 µM for the first, over 100 µM for the second. The first is the more potent here.

`CC(COc1ccc(S(=O)(=O)N2CCOCC2)cc1C(=O)Nc1sc2c(c1C#N)CCC2)c1ccccc1` (centres undefined) and `CCOc1ccc(S(=O)(=O)N2CCOCC2)cc1C(=O)Nc1sc2c(c1C#N)CCC2` cannot be ordered by IC50: over 100 µM for the first, over 100 µM for the second.

First: N#Cc1c(NC(=O)c2cc(S(=O)(=O)N3CCOCC3)c(F)cc2Cl)sc2c1CCC2
Second: N#Cc1c(NC(=O)c2cc(S(=O)(=O)N3CCOCC3)c(Cl)cc2Cl)sc2c1CCC2
The IC50 of the first is 21-fold higher: 6.4 µM for the first, 0.3 µM for the second. The second is the more potent here.

Going from `CCN(CC)S(=O)(=O)c1ccc(Cl)c(C(C)Nc2sc3c(c2C#N)CCC3)c1` (centres undefined) to `CCN(CC)S(=O)(=O)c1ccc(Cl)c(C(=O)Nc2sc3c(c2C#N)CCC3)c1`, the IC50 falls from over 100 µM to 8 µM. The second is the more potent here.

`CCN(CC)S(=O)(=O)c1ccc(Cl)c(C(=O)Nc2sc3c(c2CN)CCC3)c1` and `CCN(CC)S(=O)(=O)c1ccc(Cl)c(C(=O)Nc2sc3c(c2CNC(C)=O)CCC3)c1` cannot be ordered by IC50: over 100 µM for the first, over 100 µM for the second.

Compared with `N#Cc1c(NC(=O)c2cc(S(=O)(=O)N3CCOCC3)ccc2Cl)sc2c1CCCC2`, `N#Cc1c(NC(=O)c2cc(S(=O)(=O)N3CCOCC3)ccc2Cl)sc2c1CCCCC2` is 2.5-fold higher in IC50: 1.7 µM for the first, 4.2 µM for the second. The first is the more potent here.

Compared with `N#Cc1c(NC(=O)c2cc(S(=O)(=O)N3CCOCC3)ccc2Cl)sc2c1CCC2`, `N#Cc1c(NC(=O)c2cc(S(=O)(=O)N3CCOCC3)ccc2Br)sc2c1CCC2` is 2.1-fold lower in IC50: 9 µM for the first, 4.2 µM for the second. The second is the more potent here.

Going from `CCN(CC)S(=O)(=O)c1cc(C(=O)Nc2sc3c(c2C#N)CCC3)c(Cl)cc1Cl` to `CCN(CC)S(=O)(=O)c1ccc(Cl)c(C(=O)Nc2sc3c(c2C#N)CCCC3)c1`, the IC50 falls from 5.2 µM to 1.4 µM (3.7-fold). The second is the more potent here.

Compared with `CCN(CC)S(=O)(=O)c1ccc(Cl)c(C(=O)Nc2sc3c(c2C#N)CCCCC3)c1`, `CCN(CC)S(=O)(=O)c1ccc(Cl)c(C(=O)N(C)c2sc3c(c2C#N)CCC3)c1` is higher in IC50: 3.4 µM for the first, over 100 µM for the second. The first is the more potent here.

Compared with `N#Cc1c(NC(=O)c2cc(S(=O)(=O)N3CCOCC3)c(Cl)cc2Cl)sc2c1CCC(c1ccc(O)cc1)C2` (centres undefined), `N#Cc1c(NC(=O)c2cc(S(=O)(=O)N3CCOCC3)c(Cl)cc2Cl)sc2c1CCC(c1ccccc1)C2` (centres undefined) is 3.2-fold higher in IC50: 0.022 µM for the first, 0.07 µM for the second.

First: CCOC(=O)C1CCc2c(sc(NC(=O)c3cc(S(=O)(=O)N(CC)CC)ccc3Cl)c2C#N)C1 (centres undefined)
Second: CCN(CC)S(=O)(=O)c1ccc(Cl)c(C(=O)Nc2sc3c(c2C#N)CCC(c2ccc(O)cc2)C3)c1 (centres undefined)
The IC50 of the first is 110-fold higher: 6 µM for the first, 0.054 µM for the second. The second is the more potent here.

Going from `CN(C)c1ccc(S(=O)(=O)N2CCOCC2)cc1C(=O)Nc1sc2c(c1C#N)CCC2` to `CN(C)CCCNc1ccc(S(=O)(=O)N2CCOCC2)cc1C(=O)Nc1sc2c(c1C#N)CCC2`, the IC50 falls from over 100 µM to 74 µM.

Compared with `N#Cc1c(NC(=O)c2cccc(S(=O)(=O)N3CCOCC3)c2)sc2c1CCC2`, `CNc1cc(Cl)c(C(=O)Nc2sc3c(c2C#N)CCC3)cc1S(=O)(=O)N1CCOCC1` is lower in IC50: over 100 µM for the first, 62 µM for the second.

Compared with `N#Cc1c(NC(=O)c2cc(S(=O)(=O)N3CCOCC3)c(Cl)cc2Cl)sc2c1CCCC2`, `N#Cc1c(NC(=O)c2cc(S(=O)(=O)Nc3ccccc3)ccc2Cl)sc2c1CCC2` is 26-fold higher in IC50: 1 µM for the first, 26 µM for the second.

First: CCN(CC)S(=O)(=O)c1ccc(Cl)c(CNc2sc3c(c2C#N)CCC3)c1
Second: CCN(CC)S(=O)(=O)c1cc(C(=O)Nc2sc3c(c2C#N)CCC(c2ccc(O)cc2)C3)c(Cl)cc1Cl (centres undefined)
The IC50 of the first is higher: over 100 µM for the first, 0.067 µM for the second. The second is the more potent here.

Source: ChEMBL document CHEMBL1148431, “Structure-activity relationships of novel potent MurF inhibitors” (Bioorg Med Chem Lett, 2004)
